Usually Ki stands for the equilibrium dissociation constant of an inhibitor or competing ligand from its target.

Molecules are shown by their SMILES.

For the assay, the target named is VIM-2 metallo-beta-lactamase (Pseudomonas aeruginosa). Nature of the assay: inhibition constants against purified VIM-2 enzyme – biochemical, absorbance, probe candidates and analogs, late-stage follow-up (AID 624083). Particulars: recombinant VIM-2, nitrocefin hydrolysis absorbance 495 nm. The method, boiled down: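 Material: VIM-2 enzyme / Buffer or medium: pH 7.1 HEPES, zinc, Brij / Also added: nitrocefin substrate at varied concentrations / Compound dosing: inhibitor concentration series crossed with varied substrate / Timing: enzyme reaction at room temperature / Technique: absorbance at 495 nm tracking nitrocefin turnover over time / Read-out: Ki from mixed-inhibition regression / Repeats: two replicates per measurement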

For the compound `CN1CCN(NC(=O)CN2C(=O)/C(=C/c3c(Cl)ccc(Cl)c3Cl)SC2=S)CC1`, the Ki was 183 nM.
As to `CN1CCN(NC(=O)CN2C(=O)/C(=C/c3c(Cl)cccc3Cl)SC2=S)CC1`, the Ki was 1780 nM.
